The test system of experiment [1] is HL-60. In words: Cytotoxicity against human HL60 cells assessed as reduction in cell survival up to 1 uM treated for 30 mins with ROS scavenger N-acetylcysteine measured after 72 hrs by MTT assay. The experiment is classed as functional, cell-based. (In general: Tetrazolium assays rely on reduction of a dye to a coloured formazan, in cell work by metabolically active cells.)

A short description of experiment [2]: Antiproliferative activity against HEK293T cells after 72 hrs by MTT assay. The format is cell-based. As to conditions: Homo sapiens, HEK-293T. The essentials: (§1)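 MTT viability after 72 h continuous exposure. Cells seeded 24 h beforehand at 2,000/well (adherent) or 10,000/well (suspension), then given 0, 0.01, 0.1, 0.5, 1.0 or 10.0 μM compound diluted from 10 mM DMSO stock into RPMI or DMEM with 10% FBS, 37°C, 5% CO2. IC50 taken as concentration killing 50% of cells versus untreated culture.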

Experiment [3] has as its system HL-60. In words: Induction of apoptosis in human HL60 cells assessed as decrease in Bcl-XL expression at 0.1 to 1 uM after 48 hrs by Western blot analysis. The experiment is classed as functional, cell-based. The gist of the method: (§2)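 HL-60 cells exposed 48 h; proteins isolated, resolved by SDS/PAGE, transferred to PVDF and immunoblotted. Equal loading checked by re-probing the same membrane for beta-actin. Peroxidase-labelled secondary antibodies at 1:5,000.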

Experiment [4] is described as follows: Cell cycle arrest in human HL60 cells assessed as accumulation at G0/G1 phase at 0.1 to 1 uM after 8 to 48 hrs by propidium iodide staining based flow cytometry. As to conditions: HL-60. The format is functional. The gist of the method: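 HL-60 cells treated 8 and 48 h, washed in PBS, fixed in 70% ethanol and stored at -20°C. Then RNase (10 µg/ml) 30 min at 37°C, propidium iodide (5 µg/ml) 30 min, and cell-cycle distribution read by flow cytometry.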
For orientation: Flow cytometry measures light scatter and fluorescence of single cells or particles in a stream.

Experiment [5] in a line: Antiproliferative activity against human SKOV3 cells after 72 hrs by MTT assay. The experiment is classed as functional, cell-based. Conditions: SK-OV-3, 72 h. The gist of the method: as §1
The test system of experiment [6] is HL-60. In words: Induction of apoptosis in human HL60 cells assessed as increase in p21 expression at 0.1 to 1 uM after 48 hrs by Western blot analysis. The format is functional, cell-based. The essentials: as §2
For orientation: Immunoblotting shows a protein as a band on a membrane.

A further experiment relates to L1210. Briefly: Antiproliferative activity against mouse L1210 cells after 72 hrs by MTT assay. The format is functional, cell-based. Conditions: L1210, 72 h. The essentials: as §1
The target of experiment [7] is T1, Endonuclease G, mitochondrial (Homo sapiens) (UniProt Q14249).
T1 sequence (whole entry): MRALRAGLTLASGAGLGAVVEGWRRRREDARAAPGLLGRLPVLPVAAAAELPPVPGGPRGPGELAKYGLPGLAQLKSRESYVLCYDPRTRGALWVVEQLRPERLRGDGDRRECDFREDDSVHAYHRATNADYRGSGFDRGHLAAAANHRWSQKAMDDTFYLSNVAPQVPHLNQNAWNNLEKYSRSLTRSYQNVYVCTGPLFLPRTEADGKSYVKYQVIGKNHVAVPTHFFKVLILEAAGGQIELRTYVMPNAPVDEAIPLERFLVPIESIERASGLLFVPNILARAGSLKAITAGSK
In words: Activation of endonuclease G in human HL60 cells at 0.1 to 1 uM after 48 hrs by Western blot analysis. The format is cell-based. As to conditions: HL-60. The essentials:
as §2

Experiment [8] has as its system HL60/ADR. Briefly: Cytotoxicity against human HL60/ADR cells assessed as reduction in cell survival up to 1 uM treated for 30 mins with ROS scavenger N-acetylcysteine measured after 72 hrs by MTT assay. The experiment is classed as functional, cell-based.
The subject of another experiment is Jurkat. In words: Antiproliferative activity against human Jurkat cells after 72 hrs by MTT assay. The experiment is classed as functional, cell-based. The gist of the method: as §1
A short description of experiment [9]: (§3) Antiproliferative activity against human HL60/ADR cells after 72 hrs by MTT assay. The format is functional, cell-based. The essentials: as §1
In experiment [10] the test system is HL60/ADR. Described as §3. The experiment is classed as functional, cell-based. The gist of the method:
as §1

In experiment [11] the test system is HL-60. Briefly: Induction of apoptosis in human HL60 cells assessed as decrease in cyclinD3 expression at 0.1 to 1 uM after 48 hrs by Western blot analysis. The format is functional, cell-based. The gist of the method: as §2
Experiment [12] in a line: Antiproliferative activity against mouse KS483 cells after 72 hrs by MTT assay. The experiment is classed as cell-based. Conditions: KS483, 72 h. The essentials: as §1
The target of experiment [13] is T2, Retinoblastoma-associated protein (Homo sapiens) (UniProt P06400).
T2 sequence (whole entry): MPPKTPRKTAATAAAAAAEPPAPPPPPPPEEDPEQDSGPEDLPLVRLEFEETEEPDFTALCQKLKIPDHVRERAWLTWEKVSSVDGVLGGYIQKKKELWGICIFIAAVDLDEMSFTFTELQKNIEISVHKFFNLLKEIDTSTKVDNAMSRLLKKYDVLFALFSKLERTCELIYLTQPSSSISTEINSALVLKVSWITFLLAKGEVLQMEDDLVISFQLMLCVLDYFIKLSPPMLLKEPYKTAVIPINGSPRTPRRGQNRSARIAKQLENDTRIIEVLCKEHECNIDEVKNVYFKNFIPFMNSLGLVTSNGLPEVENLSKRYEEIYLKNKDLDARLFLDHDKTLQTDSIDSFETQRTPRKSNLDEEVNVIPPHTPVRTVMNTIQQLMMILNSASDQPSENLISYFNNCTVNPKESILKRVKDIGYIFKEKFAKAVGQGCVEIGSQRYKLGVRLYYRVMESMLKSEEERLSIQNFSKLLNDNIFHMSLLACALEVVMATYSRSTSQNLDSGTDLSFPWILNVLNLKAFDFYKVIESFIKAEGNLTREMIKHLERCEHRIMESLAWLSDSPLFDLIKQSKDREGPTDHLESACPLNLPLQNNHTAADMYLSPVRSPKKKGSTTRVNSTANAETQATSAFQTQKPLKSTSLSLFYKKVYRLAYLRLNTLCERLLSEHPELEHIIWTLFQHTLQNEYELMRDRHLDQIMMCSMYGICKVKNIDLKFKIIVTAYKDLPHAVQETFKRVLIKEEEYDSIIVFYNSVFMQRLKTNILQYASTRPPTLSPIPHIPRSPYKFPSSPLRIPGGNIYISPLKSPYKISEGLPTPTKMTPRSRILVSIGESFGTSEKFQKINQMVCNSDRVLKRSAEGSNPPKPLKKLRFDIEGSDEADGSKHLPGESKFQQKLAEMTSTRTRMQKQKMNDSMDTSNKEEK
Briefly: Inhibition of retinoblastoma protein phosphorylation in human HL60 cells at 0.1 to 1 uM after 48 hrs by Western blot analysis. Conditions: HL-60. The experiment is classed as cell-based. The gist of the method: as §2

Experiment [14] deals with MAP kinase p38 (Homo sapiens) (UniProt O15264+Q15759+Q16539+P53778). In words: Induction of MAPK p38 phosphorylation in human HL60 cells at 0.1 to 1 uM after 48 hrs by Western blot analysis. The format is cell-based. Conditions: HL-60. The gist of the method: as §2
Experiment [15] relates to HL-60. Briefly: Antiproliferative activity against human HL60 cells at 0.01 to 10 uM by MTT assay. The experiment is classed as functional, cell-based. As to conditions: TDE = time-dependent effect. The essentials: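 MTT viability: cells seeded 24 h at 2,000 (adherent) or 10,000 (suspension) per well, then exposed 72 h to 0.01-10.0 μM (0, 0.01, 0.1, 0.5, 1.0, 10.0 μM), diluted from 10 mM DMSO stock into medium with 10% FBS. IC50 is concentration killing 50% of cells relative to untreated control.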

For experiment [16], the system named is HL60/ADR. In words: Cytotoxicity against human HL60/ADR cells assessed as reduction in cell survival up to 1 uM treated for 30 mins with ROS scavenger ascorbic acid measured after 72 hrs by MTT assay. The format is functional, cell-based.
The target in experiment [17] is Mitogen-activated protein kinase; ERK1/ERK2 (Homo sapiens) (UniProt P27361+P28482). Briefly: Activation of ERK1/2 in human HL60 cells at 0.1 to 1 uM after 48 hrs by Western blot analysis. The experiment is classed as cell-based. Conditions: HL-60. The essentials:
as §2

Here are results for one compound from ChEMBL document CHEMBL3804789, “5-Ene-4-thiazolidinones induce apoptosis in mammalian leukemia cells” (Eur J Med Chem, 2016).

Activity calls are given as the source filed them. The rule behind the calls is not given here. Some results are limits rather than exact numbers.

Chain of Mitogen-activated protein kinase; ERK1/ERK2 (Homo sapiens) (P27361 whole entry, looked up): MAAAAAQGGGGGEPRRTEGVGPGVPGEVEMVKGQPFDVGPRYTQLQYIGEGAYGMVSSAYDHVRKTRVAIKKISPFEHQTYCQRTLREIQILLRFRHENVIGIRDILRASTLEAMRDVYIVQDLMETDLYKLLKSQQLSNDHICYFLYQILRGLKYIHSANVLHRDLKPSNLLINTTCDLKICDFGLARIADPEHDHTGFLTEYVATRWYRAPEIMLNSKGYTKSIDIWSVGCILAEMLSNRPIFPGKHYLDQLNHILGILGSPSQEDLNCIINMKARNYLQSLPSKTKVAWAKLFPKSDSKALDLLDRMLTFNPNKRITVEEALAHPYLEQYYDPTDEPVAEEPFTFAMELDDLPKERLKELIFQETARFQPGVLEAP
Chain of Mitogen-activated protein kinase; ERK1/ERK2 (Homo sapiens) (P28482 whole entry, looked up): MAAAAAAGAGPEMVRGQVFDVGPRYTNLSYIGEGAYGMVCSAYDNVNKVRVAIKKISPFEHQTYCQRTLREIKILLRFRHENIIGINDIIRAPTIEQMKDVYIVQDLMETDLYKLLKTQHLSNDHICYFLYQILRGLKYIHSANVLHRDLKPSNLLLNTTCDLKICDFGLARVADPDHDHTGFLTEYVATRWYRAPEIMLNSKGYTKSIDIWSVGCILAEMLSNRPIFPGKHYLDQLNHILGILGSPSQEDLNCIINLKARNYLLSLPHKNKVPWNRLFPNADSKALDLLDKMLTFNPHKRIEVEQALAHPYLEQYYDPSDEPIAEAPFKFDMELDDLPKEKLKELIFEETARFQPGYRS

As to `CC(=O)Oc1cccc(N2C(=O)/C(=C/N3N=C(c4ccccc4)CC3c3ccccc3O)SC2=S)c1` (centres undefined), the outcome in the experiment with HL-60 [1], in the experiment on HL60/ADR [8] and with HL60/ADR [16] was inactive. The IC50 (commonly the midpoint of a concentration-inhibition curve) is greater than 10 µM in experiment [2]; greater than 10 µM in experiment [5]; 0.7 µM in the experiment with L1210; 1.1 µM with Jurkat; 1 µM in experiment [9]; greater than 10 µM in experiment [12]. In addition, the result (in the experiment on HL-60 [3]; in experiment [4]; with HL-60 [6]; in experiment [7]; in the experiment with HL-60 [11]; in [14]) was Active. The result in [17] was Active. Moreover, the Activity result with HL60/ADR [10] is “Dose-dependent effect”; in the experiment on HL-60 [15] it was “tde”. In addition, the inhibition entry in experiment [13] was “Active”.
